Laboratory results published in ChEMBL document CHEMBL3826910, “Discovery of 3-(5'-Substituted)-Benzimidazole-5-(1-(3,5-dichloropyridin-4-yl)ethoxy)-1H-indazoles as Potent Fibroblast Growth Factor Receptor Inhibitors: Design, Synthesis, and Biological Evaluation” (J Med Chem, 2016).

Legend:
NCI-H1581 [1] = assay: Antiproliferative activity against FGFR1-amplified human NCI-H1581 cells after 72 hrs by CCK8/MTT assay; assay type: functional, cell-based; conditions: NCI-H1581, 72 h
[2] = molecular target: Vascular endothelial growth factor receptor 2 (Homo sapiens, UniProt P35968); assay: Inhibition of recombinant human VEGFR2 using poly (Glu, Tyr) 4:1 as substrate after 60 mins by ELISA
NCI-H1581 [3] = assay: Antitumor activity against human NCI-H1581 cells xenografted in nude mouse assessed as tumor growth inhibition at 20 mg/kg administered as qd for 21 days measured on day 21 post last dose relative to vehicle-treated control; assay type: functional; conditions: NCI-H1581, 504 h, read-out: TGI
cells [4] = conditions: Homo sapiens, KG-1, 72 h
cells [5] = conditions: Homo sapiens, SNU-16, 72 h
cells [6] = conditions: Homo sapiens, RT-112, 72 h
[7] = molecular target: Fibroblast growth factor receptor 1 (Homo sapiens, UniProt P11362); assay: Inhibition of recombinant human FGFR1 using poly (Glu, Tyr) 4:1 as substrate after 60 mins by ELISA
[8] = Cmax in Sprague-Dawley rat at 1 mg/kg, iv; assay type: ADME, organism-based; set-up: dose 1 mg/kg, route intravenous; conditions: in vivo
[9] = Cmax in Sprague-Dawley rat at 5 mg/kg, po; assay type: ADME, organism-based; set-up: dose 5 mg/kg, route oral; conditions: in vivo
In short: (§1)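 Male SD rats (n = 3) dosed orally by gavage at 5 mg/kg as a suspension in 0.5% CMC-Na. Quantified by LC-MS/MS. An IV arm (1 mg/kg) was run in parallel.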

[10] = Tmax in Sprague-Dawley rat at 5 mg/kg, po; assay type: ADME, organism-based; conditions: in vivo; in short: as §1
[11] = Half life in Sprague-Dawley rat at 1 mg/kg, iv; assay type: ADME, organism-based; conditions: in vivo
[12] = AUC (0 to infinity) in Sprague-Dawley rat at 1 mg/kg, iv; assay type: ADME, organism-based; set-up: dose 1 mg/kg, time infinity, route intravenous; conditions: in vivo
[13] = AUC (0 to infinity) in Sprague-Dawley rat at 5 mg/kg, po; assay type: ADME, organism-based; set-up: dose 5 mg/kg, route oral, time infinity; conditions: in vivo; in short: as §1
[14] = Clearance in Sprague-Dawley rat at 1 mg/kg, iv; assay type: ADME, organism-based; conditions: in vivo
[15] = Volume of distribution at steady state in Sprague-Dawley rat at 1 mg/kg, iv; assay type: ADME, organism-based; conditions: in vivo, read-out: Vdss
[16] = Oral bioavailability in Sprague-Dawley rat at 5 mg/kg; assay type: ADME, organism-based; conditions: in vivo; in short: as §1

Fibroblast growth factor receptor 1, sequence (P11362 whole entry): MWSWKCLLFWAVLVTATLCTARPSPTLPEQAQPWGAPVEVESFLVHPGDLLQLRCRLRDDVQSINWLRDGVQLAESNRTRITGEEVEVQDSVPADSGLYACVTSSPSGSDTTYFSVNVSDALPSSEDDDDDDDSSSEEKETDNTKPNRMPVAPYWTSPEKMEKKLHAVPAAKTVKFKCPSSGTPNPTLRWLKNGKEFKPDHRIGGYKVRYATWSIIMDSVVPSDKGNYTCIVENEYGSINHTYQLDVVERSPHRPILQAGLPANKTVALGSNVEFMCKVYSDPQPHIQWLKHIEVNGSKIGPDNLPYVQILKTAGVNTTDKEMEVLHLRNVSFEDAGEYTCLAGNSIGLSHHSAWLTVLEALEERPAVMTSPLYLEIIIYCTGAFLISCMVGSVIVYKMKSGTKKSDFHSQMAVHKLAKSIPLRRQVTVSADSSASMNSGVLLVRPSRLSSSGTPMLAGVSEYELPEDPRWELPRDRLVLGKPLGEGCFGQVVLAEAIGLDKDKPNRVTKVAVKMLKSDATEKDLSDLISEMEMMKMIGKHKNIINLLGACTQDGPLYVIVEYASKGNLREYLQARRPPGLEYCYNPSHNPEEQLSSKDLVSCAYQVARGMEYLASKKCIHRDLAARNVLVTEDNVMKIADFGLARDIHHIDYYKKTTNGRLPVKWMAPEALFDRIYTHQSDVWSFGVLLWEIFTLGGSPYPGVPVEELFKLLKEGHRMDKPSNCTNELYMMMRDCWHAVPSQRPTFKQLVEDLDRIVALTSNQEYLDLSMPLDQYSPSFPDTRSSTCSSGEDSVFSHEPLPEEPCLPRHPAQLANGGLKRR
Vascular endothelial growth factor receptor 2, sequence (P35968 whole entry): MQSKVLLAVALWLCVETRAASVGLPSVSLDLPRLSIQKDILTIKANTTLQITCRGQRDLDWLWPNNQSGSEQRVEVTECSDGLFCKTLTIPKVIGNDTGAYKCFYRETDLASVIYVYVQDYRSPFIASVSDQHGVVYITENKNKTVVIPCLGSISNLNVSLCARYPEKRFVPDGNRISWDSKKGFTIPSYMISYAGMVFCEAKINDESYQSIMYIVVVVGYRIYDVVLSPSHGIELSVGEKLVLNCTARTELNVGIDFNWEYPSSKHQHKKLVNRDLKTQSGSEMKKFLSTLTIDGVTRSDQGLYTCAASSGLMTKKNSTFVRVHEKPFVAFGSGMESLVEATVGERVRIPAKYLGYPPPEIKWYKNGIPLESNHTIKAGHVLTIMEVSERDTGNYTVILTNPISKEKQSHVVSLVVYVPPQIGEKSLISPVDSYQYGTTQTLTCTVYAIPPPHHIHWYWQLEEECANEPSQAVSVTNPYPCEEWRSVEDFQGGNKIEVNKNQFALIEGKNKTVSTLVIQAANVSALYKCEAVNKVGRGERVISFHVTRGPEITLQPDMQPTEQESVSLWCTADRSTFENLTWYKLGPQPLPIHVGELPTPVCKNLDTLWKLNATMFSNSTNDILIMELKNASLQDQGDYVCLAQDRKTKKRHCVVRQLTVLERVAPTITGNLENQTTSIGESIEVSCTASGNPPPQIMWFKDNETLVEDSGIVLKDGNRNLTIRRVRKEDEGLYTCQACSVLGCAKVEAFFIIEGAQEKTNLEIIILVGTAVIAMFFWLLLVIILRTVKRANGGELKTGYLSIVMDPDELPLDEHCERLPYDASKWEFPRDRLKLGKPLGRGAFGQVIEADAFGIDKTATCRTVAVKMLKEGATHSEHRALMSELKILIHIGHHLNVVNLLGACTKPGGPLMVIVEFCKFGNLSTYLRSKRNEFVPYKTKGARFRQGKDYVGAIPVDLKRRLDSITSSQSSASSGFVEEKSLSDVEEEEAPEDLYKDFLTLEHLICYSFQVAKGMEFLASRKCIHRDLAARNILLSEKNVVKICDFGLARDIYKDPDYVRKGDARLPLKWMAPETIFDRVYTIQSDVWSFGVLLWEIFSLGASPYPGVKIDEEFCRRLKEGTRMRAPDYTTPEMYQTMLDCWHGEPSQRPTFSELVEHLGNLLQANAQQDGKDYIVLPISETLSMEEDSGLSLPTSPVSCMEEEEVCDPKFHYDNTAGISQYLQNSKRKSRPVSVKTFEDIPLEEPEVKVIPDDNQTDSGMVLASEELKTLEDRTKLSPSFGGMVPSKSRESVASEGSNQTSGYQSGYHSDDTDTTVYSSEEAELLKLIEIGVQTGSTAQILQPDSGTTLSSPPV

SMILES	IC50 (NCI-H1581 [1]) [nM]	further results
c1cncc(COc2ccc3[nH]nc(-c4nc5cc(N6CCCCC6)ccc5[nH]4)c3c2)c1	1860	–
CCC(Oc1ccc2[nH]nc(-c3nc4cc(N5CCCCC5)ccc4[nH]3)c2c1)c1c(Cl)cncc1Cl (stereo not drawn)	380	–
CC(Oc1ccc2[nH]nc(-c3nc4cc(C5CCN(C)CC5)ccc4[nH]3)c2c1)c1c(Cl)cncc1Cl (stereo not drawn)	1.6	IC50 [2]: 7.8 nM
Clc1cncc(Cl)c1COc1ccc2[nH]nc(-c3nc4cc(N5CCCCC5)ccc4[nH]3)c2c1	159	–
COc1cc(CCc2cc(NC(=O)c3ccc(N4C[C@@H](C)N[C@@H](C)C4)cc3)n[nH]2)cc(OC)c1 [FEXAGRATINIB]	92.1	inhibition in vivo at 20 mg/kg (NCI-H1581 [3]): 73.9%; IC50 (cells [4]): 6.4 nM; IC50 (cells [5]): 13.4 nM; IC50 (cells [6]): 88.4 nM
CC(Oc1ccc2[nH]nc(-c3nc4cc(N5CCCN(C)CC5)ccc4[nH]3)c2c1)c1c(Cl)cncc1Cl (stereo not drawn)	8.1	–
C[C@@H](Oc1ccc2[nH]nc(/C=C/c3cnn(CCO)c3)c2c1)c1c(Cl)cncc1Cl [LY-2874455]	< 0.5	IC50 [2]: 5.8 nM
CC(Oc1ccc2[nH]nc(-c3nc4c(N5CCCCC5)cccc4[nH]3)c2c1)c1c(Cl)cncc1Cl (stereo not drawn)	–	IC50 [7]: > 1000 nM
CC(Oc1ccc2[nH]nc(-c3nc4cc(N5CCCCC5)ccc4[nH]3)c2c1)c1c(Cl)ccnc1Cl (stereo not drawn)	30.8	–
c1ccc(COc2ccc3[nH]nc(-c4nc5cc(N6CCCCC6)ccc5[nH]4)c3c2)nc1	1230	–
Clc1cnccc1COc1ccc2[nH]nc(-c3nc4cc(N5CCCCC5)ccc4[nH]3)c2c1	3070	–
Fc1ccc2c(-c3nc4cc(N5CCC(N6CCCCC6)CC5)ccc4[nH]3)[nH]nc2c1	749	IC50 [7]: 20.3 nM; IC50 [2]: 16.4 nM
CC(Oc1ccc2[nH]nc(-c3nc4ccccc4s3)c2c1)c1c(Cl)cncc1Cl (stereo not drawn)	> 10000	–
CC(Oc1ccc2[nH]nc(-c3nc4ccccc4o3)c2c1)c1c(Cl)cncc1Cl (stereo not drawn)	3040	–
CC(Oc1ccc2[nH]nc(-c3nc4cc(N5CCC(N6CCCCC6)CC5)ccc4[nH]3)c2c1)c1c(Cl)cncc1Cl (stereo not drawn)	10.3	–
CC(Oc1ccc2[nH]nc(-c3cc4ccccc4[nH]3)c2c1)c1c(Cl)cncc1Cl (stereo not drawn)	817	–
c1cc(COc2ccc3[nH]nc(-c4nc5cc(N6CCCCC6)ccc5[nH]4)c3c2)ccn1	5020	–

Continued, in another order:

IC50 (NCI-H1581 [1]) [nM]	SMILES	further results
> 100	C[C@H](Oc1ccc2[nH]nc(-c3nc4cc(CCO)ccc4[nH]3)c2c1)c1c(Cl)cncc1Cl	–
14.1	CC(Oc1ccc2[nH]nc(-c3nc4cc(N5CCCCC5)ccc4[nH]3)c2c1)c1c(Cl)cncc1Cl (stereo not drawn)	–
5.9	CCN1CCN(c2ccc3[nH]c(-c4n[nH]c5ccc(OC(C)c6c(Cl)cncc6Cl)cc45)nc3c2)CC1 (stereo not drawn)	–
0.8	CC(Oc1ccc2[nH]nc(-c3nc4cc(N(C)C(=O)CN(C)C)ccc4[nH]3)c2c1)c1c(Cl)cncc1Cl (stereo not drawn)	IC50 [2]: 2.5 nM
130	C[C@H](Oc1ccc2[nH]nc(-c3nc4cc(N5CCN(C)CC5)ccc4[nH]3)c2c1)c1c(Cl)cncc1Cl	IC50 [7]: 9.4 nM
1.4	C[C@@H](Oc1ccc2[nH]nc(-c3nc4cc(CCO)ccc4[nH]3)c2c1)c1c(Cl)cncc1Cl	Cmax [8]: 735 ng/mL; Cmax [9]: 195 ng/mL; Tmax [10]: 0.8 h; half-life [11]: 7.3 h; AUC(0-inf) [12]: 582 ng·h/mL; AUC(0-inf) [13]: 664 ng·h/mL; clearance [14]: 28.3 mL/min/kg; Vd [15]: 17.6 L/kg; bioavailability [16]: 22%
582	CC(Oc1ccc2[nH]nc(-c3nc4cc(F)ccc4[nH]3)c2c1)c1c(Cl)cncc1Cl (stereo not drawn)	–
3.3	CC(Oc1ccc2[nH]nc(-c3nc4cc(CCO)ccc4[nH]3)c2c1)c1c(Cl)cncc1Cl (stereo not drawn)	IC50 [2]: 12.6 nM
1	CC(Oc1ccc2[nH]nc(-c3nc4cc(N5CCN(C)CC5)ccc4[nH]3)c2c1)c1c(Cl)cncc1Cl (stereo not drawn)	IC50 [7]: 1 nM; IC50 [2]: 8 nM
2.2	CC(Oc1ccc2[nH]nc(-c3nc4cc(N5CCOCC5)ccc4[nH]3)c2c1)c1c(Cl)cncc1Cl (stereo not drawn)	–
922	Cc1ccc2[nH]c(-c3n[nH]c4ccc(OC(C)c5c(Cl)cncc5Cl)cc34)nc2c1 (stereo not drawn)	–
1.9	CC(Oc1ccc2[nH]nc(-c3nc4cc(N5C[C@@H](C)N[C@@H](C)C5)ccc4[nH]3)c2c1)c1c(Cl)cncc1Cl (stereo partly drawn)	IC50 [2]: 9 nM
403	CC(Oc1ccc2[nH]nc(-c3nc4ccccc4[nH]3)c2c1)c1c(Cl)cncc1Cl (stereo not drawn)	–
315	COc1ccc2[nH]c(-c3n[nH]c4ccc(OC(C)c5c(Cl)cncc5Cl)cc34)nc2c1 (stereo not drawn)	–
1.1	CC(Oc1ccc2[nH]nc(-c3nc4cc(NCCN(C)C)ccc4[nH]3)c2c1)c1c(Cl)cncc1Cl (stereo not drawn)	–
5.5	CNc1ccc2[nH]c(-c3n[nH]c4ccc(OC(C)c5c(Cl)cncc5Cl)cc34)nc2c1 (stereo not drawn)	–
1.2	COCCNc1ccc2[nH]c(-c3n[nH]c4ccc(OC(C)c5c(Cl)cncc5Cl)cc34)nc2c1 (stereo not drawn)	–
> 10000	Cc1cccc2[nH]c(-c3n[nH]c4ccc(OC(C)c5c(Cl)cncc5Cl)cc34)nc12 (stereo not drawn)	–
